IC50 data for 21 compounds are collected here from ChEMBL document CHEMBL3232810, “Synthesis, biological evaluation and 3D-QSAR studies of new chalcone derivatives as inhibitors of human P-glycoprotein” (Bioorg Med Chem, 2014).

The experiment deals with ATP-dependent translocase ABCB1 (Homo sapiens, UniProt P08183). The experiment is described as follows: Inhibition of P-gp-mediated daunorubicin efflux in human CCRF-CEM/VCR1000 cells measured within 1 hr by FACS flow cytometry. An outline of the steps: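 CCRF vcr1000 cells kept in RPMI 1640 with 10% FCS and 1000 ng/mL vincristine; vincristine washed out 1 week before use. Cells at 1×10⁶/mL were preloaded with daunorubicin (3 µmol/L final), 30 min, 37 °C. After pelleting they were resuspended in warm medium with inhibitor, eight concentrations (1:3 serial), top 20–200 µM. Aliquots at 0, 60, 120, 180 and 240 s went into ice-cold stop solution (5 µmol/L GPV31 final). Initial efflux rates came from linear regression, and IC50 from a Hill-equation fit of rate versus concentration.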
Chain of ATP-dependent translocase ABCB1 (P08183 whole entry): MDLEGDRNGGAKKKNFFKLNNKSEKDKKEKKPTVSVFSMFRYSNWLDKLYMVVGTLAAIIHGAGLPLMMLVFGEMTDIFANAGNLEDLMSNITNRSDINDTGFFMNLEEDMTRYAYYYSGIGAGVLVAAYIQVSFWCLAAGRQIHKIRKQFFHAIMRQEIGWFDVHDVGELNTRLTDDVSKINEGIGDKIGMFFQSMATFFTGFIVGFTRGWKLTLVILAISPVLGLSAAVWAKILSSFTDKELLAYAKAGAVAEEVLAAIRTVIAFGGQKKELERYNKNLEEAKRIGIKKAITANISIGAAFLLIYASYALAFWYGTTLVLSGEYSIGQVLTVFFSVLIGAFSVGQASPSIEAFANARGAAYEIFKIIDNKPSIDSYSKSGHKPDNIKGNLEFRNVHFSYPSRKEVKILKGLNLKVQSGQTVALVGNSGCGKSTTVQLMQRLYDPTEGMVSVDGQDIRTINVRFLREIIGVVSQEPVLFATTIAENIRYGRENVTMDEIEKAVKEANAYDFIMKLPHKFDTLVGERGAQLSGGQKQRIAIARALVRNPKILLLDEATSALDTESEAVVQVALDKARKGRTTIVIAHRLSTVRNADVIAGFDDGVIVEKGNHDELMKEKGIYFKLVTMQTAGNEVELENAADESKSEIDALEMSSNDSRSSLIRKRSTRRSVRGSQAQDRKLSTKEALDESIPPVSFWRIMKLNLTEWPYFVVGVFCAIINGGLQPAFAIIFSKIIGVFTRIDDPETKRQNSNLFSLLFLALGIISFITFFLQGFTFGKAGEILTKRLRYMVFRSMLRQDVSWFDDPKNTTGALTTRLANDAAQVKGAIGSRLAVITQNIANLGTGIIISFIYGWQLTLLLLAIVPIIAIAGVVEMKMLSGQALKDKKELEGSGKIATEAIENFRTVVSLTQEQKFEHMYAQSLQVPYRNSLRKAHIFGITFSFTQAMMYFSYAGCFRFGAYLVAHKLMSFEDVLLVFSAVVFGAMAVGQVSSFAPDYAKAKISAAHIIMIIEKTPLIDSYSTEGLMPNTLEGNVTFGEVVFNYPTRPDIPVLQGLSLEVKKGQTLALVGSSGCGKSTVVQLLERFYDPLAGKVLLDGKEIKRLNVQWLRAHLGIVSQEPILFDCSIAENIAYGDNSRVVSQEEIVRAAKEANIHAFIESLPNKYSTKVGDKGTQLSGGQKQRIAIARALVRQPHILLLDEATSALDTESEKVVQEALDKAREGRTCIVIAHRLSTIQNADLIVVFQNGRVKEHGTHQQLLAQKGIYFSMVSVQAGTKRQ
Turning to `COc1ccccc1/C=C/C=C/C(=O)c1cc(OC)c(O)c(OC)c1`, the midpoint of inhibition, the IC50, lay at 12 µM. In other words, the double-digit micromolar range. The result for `COc1cc2c(cc1OC)C(=O)/C(=C/C=C/c1ccc(N(C)C)cc1)C2` reads 0.04 µM; that for `COc1cc(/C=C/C=C/C(=O)c2cccc(C(=O)/C=C/C=C/c3cc(OC)c(OC)c(OC)c3)c2)cc(OC)c1OC`, 0.06 µM; that for `COc1ccc2c(c1)CC/C(=C\c1ccc3ccccc3c1)C2=O`, 3.55 µM. The result for `COc1cc(/C=C/C=C2\Cc3ccc(OC)c(OC)c3C2=O)ccc1O` reads 2.33 µM; that for `COc1ccc2c(c1)C(=O)/C(=C/C=C/c1cc(OC)c(OC)c(OC)c1)C2`, 1.15 µM. In the case of `COc1cc(/C=C/C(=O)c2cccc(C(=O)/C=C/c3cc(OC)c(OC)c(OC)c3)c2)cc(OC)c1OC`, the IC50 turned out to be 0.14 µM.

The compound `COC(=O)C1=C(O)/C(=C/C=C/c2ccccc2OC)CCC1` returned an IC50 of 20.4 µM.

Regarding `COc1ccc2c(c1)C/C(=C\C=C\c1ccccc1OC)C2=O`, the IC50 was 3.89 µM. The result for `COc1cc(C(=O)/C=C/C=C/c2ccccc2SC)cc(OC)c1OC` reads 0.87 µM; that for `COc1cc(C(=O)/C=C/c2ccccc2SC)cc(OC)c1OC`, 0.65 µM; that for `COc1cc2c(cc1OC)C(=O)/C(=C/C=C/c1cc(OC)c(OC)c(OC)c1)CC2`, 0.14 µM. The result for `COc1cc(C(=O)/C=C/c2ccc(C(=O)O)cc2)cc(OC)c1OC` reads 141 µM; that for `COc1cc(/C=C/C=C2\Cc3ccc(OC)c(OC)c3C2=O)cc(OC)c1OC`, 2.63 µM; that for `COc1cc(C(=O)/C=C/c2cccc(/C=C/C(=O)c3cc(OC)c(OC)c(OC)c3)c2)cc(OC)c1OC`, 0.12 µM. The result for `COc1ccc2c(c1)CC/C(=C\C=C\c1cc(OC)c(OC)c(OC)c1)C2=O` reads 1.74 µM; that for `COc1ccc(C(=O)/C=C/c2cccc(/C=C/C(=O)c3ccc(OC)c(OC)c3)c2)cc1OC`, 0.14 µM; that for `COc1ccccc1/C=C/C=C/C(=O)c1cc(OC)c(OC)c(OC)c1`, 1.38 µM.

`COc1ccccc1C(=O)/C=C/c1c(C)cc(C)cc1C` returned an IC50 of 8.51 µM.

As for `COc1cc2c(cc1OC)C(=O)/C(=C/c1ccc(N(C)C)cc1)C2`, the IC50 was determined as 0.13 µM. Consider `COc1ccc(C(=O)/C=C/c2ccc(OC)c3ccccc23)cc1OC`, for which the IC50 was determined as 2.75 µM.
